Series [1] can be described thus: Half life of the compound in 1:4 D2O:[…] containing at 1 x 10^-3 M NaOD at 5 x 10^-2 M by UV-spectroscopy. Format: physicochemical. The note with it: 1:4 D2O:Me2SO-d2 with NaOD.
The subject of a further series is L1210. Nature of the series: Antitumor activity against mouse L1210 cells allografted in mouse at 500 mg/kg, ip began on day 1 halved compound dose ended at […], ip measured on day 30. It counts as functional, organism-based. The essentials: (§1)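 Female or male mice bearing L1210 lymphoid leukemia were tested under the NCI standard protocol. Dosing was ip, day 1 only, in aqueous Tween-80, at halved doses starting at 500 mg/kg and generally ending at 62.5 mg/kg. Mean survival time was assessed on day 30, and T/C ≥125% was taken as active.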

A further series relates to Mus musculus. Kind of series: Toxicity in mouse allografted with mouse L1210 cells at 500 mg/kg, ip. It counts as organism-based. More on the design: dose 500 mg/kg, route intraperitoneal. The note with it: in vivo. An outline of the steps: as §1
The test system of another series is KB. Kind of series: Cytotoxicity against human KB cells. Format: functional, cell-based.
A short description of series [2]: Half life of the compound in 1:1 H2O:ethylalcohol containing 2.08 x 10^-3 M NaOH at 8.3 x 10^-5 M by UV-spectroscopy. Format: physicochemical. The note with it: 1:1 water:ethanol with NaOH.
A short description of series [3]: Half life of the compound in 1:1 H2O:ethylalcohol containing 3.33 x 10^-3 M NaOH at 8.3 x 10^-5 M by UV-spectroscopy. The conditions noted are these: 1:1 water:ethanol with NaOH. It counts as physicochemical.
Series [4] is described as follows: Half life of the compound in 1:1 H2O:ethylalcohol containing 5 x 10^-3 M NaOH at 8.3 x 10^-5 M by UV-spectroscopy. Format: physicochemical. The note with it: 1:1 water:ethanol with NaOH.
The nature of series [5]: Half life of the compound in 1:1 H2O:ethylalcohol containing 6.66 x 10^-3 M NaOH at 8.3 x 10^-5 M by UV-spectroscopy. It counts as physicochemical. The conditions noted are these: 1:1 water:ethanol with NaOH.
A short description of series [6]: Half life of the compound in 1:1 H2O:ethylalcohol containing 8.33 x 10^-3 M NaOH at 8.3 x 10^-5 M by UV-spectroscopy. It counts as physicochemical. The note with it: 1:1 water:ethanol with NaOH.
Series [7] is described as follows: Drug metabolism assessed as wheat germ orthophosphoric monoester phosphohydrolase-mediated hydrolysis at 1.5 mM by UV spectroscopy. The conditions noted are these: triticum aestivum, 1500 µM. It counts as ADME. The essentials:
(§2)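 Wheat germ orthophosphoric monoester phosphohydrolase (2.1 units/mg toward 2-carboxyphenyl phosphate) was used. Compound at 1.5 mM was incubated in 0.15 M NaOAc pH 5.0 with glycerin at about 25–26 °C for 2 h, against a reference cell without enzyme, with UV monitoring at 290 nm. 2-Carboxyphenyl phosphate was then added to check remaining enzyme activity.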

Series [8] in a line: Inhibition of wheat germ orthophosphoric monoester phosphohydrolase using 2-carboxyphenyl phosphate as substrate at 1.5 mM after 2 hrs by UV spectroscopy. The conditions noted are these: triticum aestivum, 1500 µM. An outline of the steps:
as §2

A short description of series [9]: Toxicity in ip dosed mouse allografted with mouse L1210 cells. It counts as organism-based. The conditions noted are these: in vivo. An outline of the steps:
as §1

Calls of active or inactive are those of the source. No cut-off for these calls is given here.

Consider `O=P(Nc1ccccc1)(Oc1c(F)c(F)c(F)c(F)c1F)N(CCCl)CCCl` (configuration not stated), for which the half-life (commonly the time in which the quantity being followed falls by half) at 50000 µM in [1] is 5.3 min. Besides, the result in the series on L1210 and with KB was inactive. Besides, the Activity entry in the series with Mus musculus was “Non-toxic”.

Turning to `NP(=O)(Oc1c(F)c(F)c(F)c(F)c1F)N(CCCl)CCCl` (configuration not stated), the half-life at 83 µM was 2 min in series [2]; 1.33 min in series [3]; 0.867 min in [4]; 0.717 min in series [5]; 0.6 min in series [6]. Further, the Stability result in series [7] is given as “Stable”. Moreover, the “inhibition (INH)” value in series [8] is given as “Not Active”. In addition, the outcome with L1210 and in the series with KB was inactive. In series [9], this compound showed an MTD of 31.2 mg/kg.

For the compound `CCOc1ccc(NP(=O)(Oc2c(F)c(F)c(F)c(F)c2F)N(CCCl)CCCl)cc1` (configuration not stated), in [1], the half-life at 50000 µM is 8.17 min. The outcome with L1210 and in the series on KB was inactive. Moreover, the Activity entry in the series on Mus musculus was “Non-toxic”.

As to `Cc1ccc(NP(=O)(Oc2c(F)c(F)c(F)c(F)c2F)N(CCCl)CCCl)cc1` (configuration not stated), in [1], the half-life at 50000 µM was 6.53 min. Also, the result in the series on L1210 and in the series on KB was inactive. For the same compound, the Activity result in the series with Mus musculus was “Non-toxic”.
